An excerpt weighted towards active compounds, which were near 2.5% of everything screened.
rCAG binder: binders of r(CAG) RNA repeats, primary screen, biochemical, fluorescence | r(CAG) RNA repeat, TO-PRO-1 dye displacement fluorescence | inhibition, % at 3 µM | 370,000 tested, 1.3% active;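 active means inhibition above the plate cutoff, the mean of all test compounds on that plate plus 3 SD, cut at about 35% in these data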;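 further: 0% = DMSO alone and 100% = 100 µM mitoxantrone as full dye displacement; higher means more dye released from RNA so lower well fluorescence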
HTRA1 inh: HTRA1 serine protease inhibitors, primary screen, biochemical, fluorescence polarization, HTS | Q92743 | recombinant HTRA1, FP-rhodamine activity-based probe | inhibition, % at 5.96 µM | 340,000 tested, 0.5% active | AID 504803, 2011; in the data active means inhibition above about 36%;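 further: 0% = enzyme with DMSO and 100% = wells lacking enzyme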
ABHD4 inh: ABHD4 inhibitors, primary screen, biochemical, fluorescence polarization, mouse; (Lyso)-N-acylphosphatidylethanolamine lipase (Mus musculus), Q8VD66; purified mABHD4, FP-Rh probe fluorescence polarization; inhibition, % at 8.92 µM; 370,000 tested, 0.54% active; AID 720543, 2013;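 active means inhibition exceeding the mean over every tested compound plus 3 SD, cut at about 30% in these data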;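 further: 0% = plate median of compound wells and 100% = S159A mutant with DMSO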
Target sequence (Q8VD66 whole entry, looked up): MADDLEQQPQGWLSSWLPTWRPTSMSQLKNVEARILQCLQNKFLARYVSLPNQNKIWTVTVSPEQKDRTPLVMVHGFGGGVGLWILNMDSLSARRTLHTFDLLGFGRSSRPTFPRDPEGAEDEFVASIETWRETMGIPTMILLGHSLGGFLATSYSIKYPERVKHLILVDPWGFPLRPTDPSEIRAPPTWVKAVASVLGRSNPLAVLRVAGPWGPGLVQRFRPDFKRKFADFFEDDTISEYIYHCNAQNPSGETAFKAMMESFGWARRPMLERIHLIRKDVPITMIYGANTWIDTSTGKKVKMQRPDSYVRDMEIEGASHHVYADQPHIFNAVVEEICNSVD
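Material: mouse ABHD4 enzyme, wild type; Benchmarks: S159A mutant high control, sample median low control; Buffer or medium: HEPES pH 7.0, NaCl, Pluronic buffer; Signal: fluorescence polarization; Read-out: percent inhibition of probe binding, normalized to plate controls; Timing: pre-incubation 45 min, probe exposure 60 min, at 25 °C; Dosing: 8.92 µM, single dose.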
TCR CD3 inh: inhibitors of human TCR-CD3 interaction, primary screen, biochemical, fluorescence, TAMRA-labeled TCR probe; T-cell receptor (TCR); inhibition, % at 9.4 µM; 360,000 tested, 0.37% active; AID 651800, 2012;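 further: recombinant mutant TCR 2C K166C tagged with TAMRA read by polarization; 0% = receptor in buffer alone and 100% = receptor with positive control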
SIAE inh: human SIAE inhibitors, primary screen, biochemical, fluorescence polarization, FP-Rh probe, 1536-well HTS | Sialate O-acetylesterase (Homo sapiens), Q9HAT2 | SIAE FP-Rh probe binding | inhibition, % at 9.66 µM | 370,000 tested, 0.69% active | AID 1053197, 2014;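 active means inhibition above a cutoff: mean of compounds within the control limits plus 3 SD of those, cut at about 17% in these data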;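 further: 0% = plate median of compound wells and 100% = probe without SIAE protein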
HTRA1 inh conf: HTRA1 protease inhibitors, retest, confirmation, biochemical, fluorescence polarization. 1,600 tested, 66% active. recombinant HTRA1, FP-rhodamine activity-based probe. inhibition, % at 5.96 µM. shares compounds with HTRA1 inh;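 active means mean inhibition over three repeats above a set limit taken from the earlier primary screen, cut at about 37% in these data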;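 further: 0% = HTRA1 with DMSO and 100% = wells lacking HTRA1; inhibitors block probe binding so polarization drops and inhibition rises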
BSA probe FL: compounds interfering with TAMRA-BSA probe, counter-screen for TCR-CD3 interaction inhibitor project, biochemical, fluorescence, TAMRA-labeled BSA. shares compounds with TCR CD3 inh. TAMRA-labeled BSA probe fluorescence counterscreen. inhibition, % at 9.4 µM. 1,200 tested, 10% active; in the data active means inhibition above about 23%;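 further: 0% = buffer low control and 100% = reference high control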
TCR-CD3 conf: TCR-CD3 interaction inhibitors, retest, confirmation, biochemical, fluorescence, TAMRA-labeled TCR probe; shares compounds with TCR CD3 inh; TAMRA-labeled TCR probe fluorescence binding assay; inhibition, % at 9.4 µM; 1,200 tested, 48% active; AID 652036, 2013
rCAG binder conf: small molecules binding CAG repeat RNA – biochemical, fluorescence, confirmation; shares compounds with rCAG binder; r(CAG) RNA repeat, TO-PRO-1 dye displacement fluorescence; inhibition, % at 3 µM; 4,300 tested, 70% active; AID 652065, 2013;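 active means inhibition above a per-plate cutoff, the mean inhibition of sample wells plus 3 SD, cut at about 35% in these data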;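 further: loss of TO-PRO-1 fluorescence as compound displaces dye from 1x1 AA loop RNA; 0% = DMSO only wells and 100% = 100 µM mitoxantrone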
dCAG dye counter: displacement of TO-PRO-1 from CAG DNA duplex, counter-screen for rCAG RNA repeat binder project, biochemical, fluorescence, TO-PRO-1 dye, d(CAG) DNA oligo | shares compounds with rCAG binder | d(CAG) DNA oligo TO-PRO-1 dye displacement | inhibition, % at 3 µM | 4,300 tested, 94% active;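 active means inhibition above its plate's cutoff, the mean test-well inhibition plus 3 SD, cut at about 4.8% in these data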;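 further: 0% = DNA dye mix with DMSO and 100% = 100 µM mitoxantrone; hits displace the dye from DNA and so lower well fluorescence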
mABHD4 conf: ABHD4 inhibitors, retest, confirmation, biochemical, fluorescence polarization, mouse. inhibition, % at 8.92 µM. shares compounds with ABHD4 inh. 1,800 tested, 55% active. purified mABHD4, FP-Rh probe fluorescence polarization;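 active means mean inhibition across replicates above the hit cutoff set in the primary screen, cut at about 30% in these data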;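 further: 0% = wild-type ABHD4 with DMSO and 100% = catalytically dead S159A mutant with DMSO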
SIAE confirm: human SIAE inhibitors, retest, confirmation, biochemical, fluorescence polarization, FP-Rh probe, triplicate | shares compounds with SIAE inh | SIAE FP-Rh activity-based probe | inhibition, % at 9.66 µM | 2,300 tested, 13% active;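 active means mean inhibition of the replicates above the hit cutoff set in the primary screen, cut at about 17% in these data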;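 further: 0% = SIAE with DMSO and probe and 100% = probe without SIAE; inhibitors lower polarization as more probe stays unbound to SIAE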
An asterisk follows results filed as active; i = inactive; . = not tested or not shown. Unless noted, no stated cut-off is given here; in the data, active means inhibition above about 19%; inactive means the rest.

SMILES | rCAG binder | HTRA1 inh | ABHD4 inh | TCR CD3 inh | SIAE inh | BSA probe FL | TCR-CD3 conf | others
CCC(=NCC1CCCO1)c1c(O)n(Cc2ccccc2)c(=O)[nH]c1=O (stereo not given) | -2 | 0 | -5 | 7 | -13 | . | .
CCc1ccccc1N1C(=O)/C(=C/c2ccc(N3CCN(C)CC3)o2)C(=O)NC1=S | 50* | -5 | -32 | -22 | -19 | . | . | rCAG binder conf=48*;dCAG dye counter=24*
CC1=CC(O)C(O)C2(C)C1CC1OC(=O)CC3C(C)C(O)C(=O)C2C13CO (stereo not given) | . | -5 | . | . | . | . | .
Oc1cccc2nc3ccccc3nc12 | 3 | 67* | 18 | 0 | 18* | . | . | HTRA1 inh conf=60*;SIAE confirm=-10
COc1ccc2[nH]c3c(c2c1)CCNC3C (stereo not given) | 3 | -1 | -3 | -16 | 2 | . | .
O=C1c2ccccc2-c2cc3ccccc3cc21 | 13 | -24 | 4 | 7 | -12 | . | .
CN(C)C1C(=O)C(C(N)=O)=C(O)C2(O)C(=O)C3=C(O)c4c(O)cccc4C(C)(O)C3CC12 (stereo not given) | . | 9 | . | . | . | . | .
Cc1ccc(N2C(=O)NC(=O)/C(=C/C=C/c3ccco3)C2=O)cc1 | 29 | 0 | -8 | -4 | -26 | . | .
Cc1cccc(N2C(=O)NC(=O)/C(=C/c3cc4c(cc3[N+](=O)[O-])OCO4)C2=O)c1 | 21 | 41* | 39* | 3 | 11 | . | . | HTRA1 inh conf=3;mABHD4 conf=13
Cc1ccccc1N1CCN(Cc2ccc3c(c2)OCO3)CC1 | 0 | 2 | 7 | 0 | 6 | . | .
CCCCn1c(O)c(/C=N/NC(=O)c2ccncc2)c(=O)[nH]c1=O | 6 | 7 | 7 | 11 | 1 | . | .
COc1cccc2c1C(=O)c1c(O)c3c(c(O)c1C2=O)CC(O)(C(C)=NO)CC3OC1CC(N)C(O)C(C)O1 (stereo not given) | 7 | 56* | 59* | 143* | 55* | 167* | 136* | HTRA1 inh conf=67*;mABHD4 conf=59*;SIAE confirm=44*
O=c1[nH]c(=O)n(Cc2ccco2)c(O)c1C=NCc1ccco1 | 6 | 8 | 9 | -4 | -4 | . | .
O=C(N/N=C/c1c(O)n(C2CCCCC2)c(=S)[nH]c1=O)c1ccccc1O | 45* | 35 | 23 | 13 | 5 | . | . | rCAG binder conf=90*;dCAG dye counter=67*
CC1=C(O)C(=O)C=C2C1=CC=C1C2(C)CCC2(C)C3CC(C)(C(=O)O)CCC3(C)CCC12C (stereo not given) | 50* | 48* | 49* | 2 | 13 | . | . | HTRA1 inh conf=45*;rCAG binder conf=41*;dCAG dye counter=9.5*;mABHD4 conf=48*
CN1CCc2cc3c(c4c2C1Cc1ccccc1-4)OCO3 (stereo not given) | -7 | 68* | 46* | 7 | 24* | . | . | HTRA1 inh conf=2;mABHD4 conf=50*;SIAE confirm=3
O=C(N/N=C/c1c(O)n(C2CCCCC2)c(=S)[nH]c1=O)c1ccccc1 | 16 | 11 | 5 | -1 | -15 | . | .
CCCCN1C(=O)/C(=C\c2ccco2)C(=O)N(CCc2ccccc2)C1=O | 27 | 18 | -5 | -9 | -9 | . | .
CCC(C)n1c(O)c(/C=N/N2CCOCC2)c(=O)[nH]c1=S (stereo not given) | 36* | 2 | -7 | 6 | 3 | . | . | rCAG binder conf=2;dCAG dye counter=0
C[n+]1c(-c2ccccc2)c2cc(N)ccc2c2ccc(N)cc21 | 41* | 97* | 75* | 116* | 49* | 160* | 130* | HTRA1 inh conf=123*;rCAG binder conf=49*;dCAG dye counter=63*;mABHD4 conf=111*
CN1C(=O)NC(=O)/C(=C\c2ccc([N+](=O)[O-])o2)C1=O | . | 5 | . | . | . | . | .
CCCN1CCc2cc(O)cc3c2[C@H]1Cc1ccc(O)c(O)c1-3 | 8 | 62* | 69* | 3 | 14 | . | . | HTRA1 inh conf=48*;mABHD4 conf=30*
Cc1ccccc1N1C(=O)NC(=O)/C(=C/c2ccc(N3CCOCC3)o2)C1=O | -46 | 0 | -15 | -3 | -5 | . | .
CCN(CC)C(=O)c1ccc2c(c1)C1C=CCC1C(C(=O)O)N2 (stereo not given) | 46* | 59* | 54* | 24* | 17 | . | . | HTRA1 inh conf=55*
CCCCn1c(=O)c(C(=O)Nc2ccccc2N)c(O)c2ccccc21 | 5 | 40* | 3 | -9 | -11 | . | . | HTRA1 inh conf=20
SMILES | rCAG binder | HTRA1 inh | ABHD4 inh | TCR CD3 inh | SIAE inh | BSA probe FL | TCR-CD3 conf | others
C[C@]12CCC3C(CC[C@@H]4C[C@@H](O)CC[C@]34C)C1CC[C@@H]2O (stereo not given in full) | -1 | 3 | -8 | -2 | -3 | . | .
O=C(N/N=C1/CN2CCC1CC2)c1cc2ccccc2cc1O | 49* | 55* | 39* | 9 | 17* | . | . | HTRA1 inh conf=12;rCAG binder conf=7;dCAG dye counter=2;mABHD4 conf=19
C=C[C@H]1CN2CC[C@H]1C[C@H]2[C@H](O)c1ccnc2ccccc12 | 1 | -2 | -5 | -14 | 2 | . | .
CC(C(N)=O)N1CC(c2ccccc2)CC1=O (stereo not given) | 2 | 6 | 10 | 2 | 0 | . | .
Cn1cccc1/C=C1/C(=O)NC(=O)N(Cc2ccc(F)cc2)C1=O | 41* | 20 | 9 | -4 | 7 | . | . | rCAG binder conf=8;dCAG dye counter=3
CN1C(=O)NC(=O)/C(=C/c2ccc([N+](=O)[O-])s2)C1=O | 19 | 14 | -7 | -13 | -7 | . | .
O=[N+]([O-])c1ccc(NCc2ccccc2)c2nonc12 | i | . | 53* | 66* | 37* | 99* | 81* | mABHD4 conf=79*;SIAE confirm=29*
CC/C(=N\NC(=O)c1ccccc1)c1c(O)n(Cc2ccccc2)c(=O)[nH]c1=O | 17 | . | 6 | 21* | 11 | 2 | 16
O=C(N/N=C/c1c(O)n(CCc2ccccc2)c(=O)[nH]c1=O)c1ccccc1 | 7 | . | 9 | 37* | -1 | -6 | 6
O=C(N/N=C/c1c(O)n(Cc2ccco2)c(=O)[nH]c1=O)c1ccccc1O | 58* | 4 | 31* | 41* | 2 | -14 | 40* | rCAG binder conf=66*;dCAG dye counter=27*;mABHD4 conf=32*

Assay outcomes from PubChem BioAssay.
